# In the library only some 3.6% were active in any assay of this set; here they are far more common.
# Hsp70 act: switches on Hsp70 transcription. HeLa Hsp70 promoter luciferase reporter, luminescence; scaled: vehicle 0, proteasome-inhibitor control 100%. activation, % at 10 µM. actives 0.04% (n = 200,000);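 active = activation above the mean across all tested compounds plus 3 SD, cutoff set per campaign, cut at about 5.5% in these data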;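 also: 100% = MG132 at 30 µM as the positive control and 0% = DMSO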
# STAT3 activator: increases IL-6 driven STAT3 reporter signal; U3A cells, IL-6 STAT3-luciferase reporter, luminescence; 100% = signal with IL-6 EC80 alone; activation (% of control), % at 5.6 µM; actives 0.91% (n = 190,000); AID 871;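 active = activation above the screen-wide mean of compound activation plus 3 SD, cut at about 130% in these data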;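 also: 0% = background luminescence of wells with medium and substrate only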
#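 Material: STAT1-lacking human U3A cells, STAT3 luciferase reporter | Benchmarks: IL-6-only wells as 100% reference | Probe or stimulus: IL-6 (33 ng/mL) | Timing: Compound 1 h, then IL-6 6 h at 37 °C | Detection: Luminescence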
# PolyA inh: yeast polyadenylation inhibition. S. cerevisiae SKY197-pL101 polyadenylation reporter, beta-gal luminescence; efflux-impaired pdr1/pdr3 knockout yeast; score 100 = 6 SD above DMSO. activity score, % at 12 µM. actives 0.02% (n = 300,000);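 active = lowest replicate activity score at least 50, where 100 means six control SD above control mean; inconclusive = lowest score under 50 but half or more replicates reach 50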;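 also: yeast exposed to compound for 9 h at 30 °C; higher score means more reporter readthrough which indicates perturbed polyadenylation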
# HSF1 inh: HSF1 inhibition | NIH3T3-HGL HSE-luciferase, MG132-induced, luminescence 8 h; active compounds read low | activity change, negative = inhibition, % at 7.5 µM (by protocol) | actives 0.77% (n = 300,000);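 active = more than half of replicate wells show activity change below -50%, luminescence cut by over half; inconclusive = some wells, but at most half, below -50%; inactive = no replicate well below -50%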;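 also: luciferase reports HSF-1 transcriptional activity via heat shock element; 0% = median of DMSO wells and -100% = zero luminescence signal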
# PERK inhibitor: blocks human PERK kinase; AID 1416; inhibition, % at 5.6 µM; actives 0.17% (n = 220,000); CHO PERK-DD fusion, SEAP luminescence translation reporter; Q9NZJ5;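 active = inhibition above the mean inhibition of all tested compounds plus 3 SD, set separately per screening campaign, cut at about 2.9% in these data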;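 also: PERK kinase domain activated by AP20187 dimerizer at 100 nM; 0% = DMSO with dimerizer and 100% = rapamycin at 8.4 µM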
# Target sequence (Q9NZJ5 whole entry, looked up, the tested form may be a part): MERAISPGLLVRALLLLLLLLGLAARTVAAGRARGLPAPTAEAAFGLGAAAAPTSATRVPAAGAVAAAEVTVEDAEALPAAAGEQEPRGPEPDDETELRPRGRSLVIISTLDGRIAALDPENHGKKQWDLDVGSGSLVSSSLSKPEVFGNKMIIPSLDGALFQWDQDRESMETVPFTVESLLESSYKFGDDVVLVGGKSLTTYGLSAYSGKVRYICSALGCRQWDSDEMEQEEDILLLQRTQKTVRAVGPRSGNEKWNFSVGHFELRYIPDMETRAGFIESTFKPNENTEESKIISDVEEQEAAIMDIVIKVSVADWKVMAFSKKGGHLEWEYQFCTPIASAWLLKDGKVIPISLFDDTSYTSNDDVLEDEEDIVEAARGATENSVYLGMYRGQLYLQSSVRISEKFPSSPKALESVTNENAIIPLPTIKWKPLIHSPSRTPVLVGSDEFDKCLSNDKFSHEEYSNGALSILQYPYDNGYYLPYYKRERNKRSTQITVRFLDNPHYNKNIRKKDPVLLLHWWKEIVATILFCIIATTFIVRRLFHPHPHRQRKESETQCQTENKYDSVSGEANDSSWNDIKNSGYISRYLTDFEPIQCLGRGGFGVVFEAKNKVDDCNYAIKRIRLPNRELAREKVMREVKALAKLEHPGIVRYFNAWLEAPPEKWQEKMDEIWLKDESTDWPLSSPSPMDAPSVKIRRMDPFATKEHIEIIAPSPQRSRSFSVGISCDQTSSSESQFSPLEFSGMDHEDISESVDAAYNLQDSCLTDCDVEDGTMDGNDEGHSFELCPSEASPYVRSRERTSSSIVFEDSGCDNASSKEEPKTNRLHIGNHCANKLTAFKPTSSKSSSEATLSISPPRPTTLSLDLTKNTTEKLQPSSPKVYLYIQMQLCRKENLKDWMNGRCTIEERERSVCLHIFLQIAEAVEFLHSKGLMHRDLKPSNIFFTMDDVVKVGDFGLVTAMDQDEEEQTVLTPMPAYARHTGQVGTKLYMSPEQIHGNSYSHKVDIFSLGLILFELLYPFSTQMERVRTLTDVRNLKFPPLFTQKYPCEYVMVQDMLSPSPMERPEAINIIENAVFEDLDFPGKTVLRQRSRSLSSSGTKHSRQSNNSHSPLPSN
# AHR act: human AHR activation; P35869; actives 2.5% (n = 320,000); AHR-responsive luciferase reporter cells, luminescence; activation, % at 5 µM; AID 2796; in the data active = activation above about 47%;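 also: 0% = vehicle wells and 100% = reference agonist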
# An asterisk follows results filed as active; ? = inconclusive; . = no result shown.
SMILES,Hsp70 act,STAT3 activator,PolyA inh,HSF1 inh,PERK inhibitor,AHR act
CC(CCc1ccccc1)NC(=O)COC(=O)c1ccc(S(C)(=O)=O)c([N+](=O)[O-])c1 (stereo unspecified),-0.2,95.9,6.9,-79.4*,0.2,1.5
Cc1cccc(N(CC(=O)NCc2ccccc2)C(=O)Cn2nnc(-c3ccc(C)o3)n2)c1,-0.6,103.1,11.5,7.4,-0.9,1.2
CCC(C)(C)c1nnc(NC(=O)CCC2CCCCC2)s1,.,.,2.7,-1.2,.,3.2
CN(C)/C=N/c1nc2nccc(-c3cccnc3)n2n1,-0.2,104.1,-14.6,-7.2,1.3,57.9*
CCOC(=O)c1c(NC(=O)COC(=O)c2cnccn2)sc(C)c1C,.,.,.,.,.,-0.2
CN(C)CCCNC(=S)Nc1ccc(-c2ccccc2)cc1,.,.,2.8,-5.5,-0.2,-0.2
Cc1c(C(=O)NC2CCCC2)oc2ccccc12,.,.,.,.,.,61.1*
Cc1cccc(NS(=O)(=O)c2cc3c(cc2C)n(C)c(=O)c(=O)n3C)c1,.,.,9.6,3.4,.,-1.9
COc1cc(/C=N/NC(=O)c2ccc(COc3ccccc3Cl)o2)cc(Br)c1O,-0.1,130.8,12.2,-35.8,0.4,40.3
CC(=O)Nc1ccc(S(=O)(=O)NC2(C(F)(F)F)NC(=O)N(CC(C)C)C2=O)cc1 (stereo unspecified),0.0,98.5,34.2,-3.3,0.9,58.2*
Cc1onc(-c2c(F)cccc2Cl)c1C(=O)c1ccccc1,.,.,-16.8,-60.9*,0.4,-1.1
CCOP(=O)(OCC)/C(=C/N1CCCCC1)NC(=O)c1ccccc1,-0.3,101.9,-7.2,-7.6,0.7,63.9*
Cc1oncc1C(=O)Nc1ccc(C(F)(F)F)cc1,-0.4,84.1,-6.2,28.2,0.6,67.4*
Cc1ccc(OCC(=O)c2cc(C)n(-c3ccccc3)c2C)c([N+](=O)[O-])n1,-0.8,50.4,-12.0,-61.8*,-0.5,-3.8
O=C(CSC(=S)N1CCCCC1)Nc1ncc2c(n1)CC(c1ccco1)CC2=O (stereo unspecified),.,.,0.4,2.5,0.8,-2.7
O=C(N/N=C/c1ccncc1)c1ccccc1,-0.2,110.1,-11.1,2.9,3.6*,9.2
C=CCOc1c(Br)cc(/C=C(\C#N)C(N)=O)cc1OC,.,.,-8.6,1.0,1.2,5.3
CCN(CC)C(=O)c1cc2c(=O)n3cccc(C)c3nc2s1,.,.,-10.9,1.0,.,47.4*
O=C(Nc1cccc(Cl)c1)Nc1sccc1-c1nc2ccccc2s1,.,.,3.1,-43.8,-0.5,48.7*
O=C(CS(=O)(=O)c1ccccc1)Nc1nccs1,.,.,12.4,-1.1,.,-0.6
CC(NC(=O)c1cc(-c2ccccn2)nc2ccc(Cl)cc12)C1CCCO1 (stereo unspecified),.,.,-1.1,2.3,.,51.7*
O=C(c1ccc(Cl)nc1)c1cccs1,.,.,16.1,-4.3,1.0,53.6*
COc1cccc(N=C(N)N)c1,-0.4,91.9,13.5,0.0,-0.6,2.7
COc1ccc(N2CCN(CCCn3c(=S)[nH]c4ncccc4c3=O)CC2)cc1,-0.4,125.7,-0.1,-56.3*,-0.4,-0.2
O=C(NCc1nc2ccccc2[nH]1)C1=C[C@@H](c2ccccc2)C[C@@H](OCCCCO)O1,-0.1,.,-17.5,-1.4,0.1,56.9*
SMILES,Hsp70 act,STAT3 activator,PolyA inh,HSF1 inh,PERK inhibitor,AHR act
Cc1nnc(NC(=O)c2ccc3c(c2)OCO3)s1,-0.1,96.2,-4.8,9.9,0.4,38.6
O=[N+]([O-])c1cccnc1-n1cnc2ccccc21,-0.2,102.7,7.6,-9.6,0.1,0.7
CC(NC(=O)COC(=O)c1c[nH]c2ccccc12)c1ccccc1 (stereo unspecified),.,.,.,.,.,55.9*
COc1cccc(/C=N/NC(=S)Nc2cccnc2)c1,-0.1,95.0,11.8,10.5,0.1,58.3*
Cc1nc2c(Cl)cccc2[nH]1,-0.5,133.4*,-2.5,2.2,0.1,2.1
Cc1c(C)c2ccc(OCC(=O)Nc3ccccn3)c(C)c2oc1=O,.,.,-5.4,-88.4*,.,-5.0
N#Cc1ccc(-c2ccccc2)nc1SCC(=O)c1cc2ccccc2oc1=O,-0.1,91.2,6.7,-1.7,0.1,55.2*
Cc1ccc(C(=O)Nc2ccccc2C(=O)O)cc1S(=O)(=O)NCc1ccccc1,-0.4,106.9,-7.9,-92.1*,1.1,1.3
COc1ccc(C(=O)Nc2ccc3c(c2)Cc2ccccc2-3)cc1,-0.2,103.0,-13.5,-5.8,1.3,0.6
COc1ccc(-c2cc(C(=O)Nc3cc(C)on3)no2)cc1,0.1,104.3,-3.9,-3.6,0.9,1.2
Cc1coc(C)c1C(=O)Nc1ccc2ccccc2c1,.,.,1.6,18.9,.,.
Cc1nc(-c2ccccc2)sc1-c1n[nH]c(=S)n1C,-0.3,92.3,4.8,-25.3,-0.1,93.5*
Cc1ccc(NC(=S)N/N=C2\CCCCC2C)cc1 (stereo unspecified),-0.1,102.9,1.5,-13.2,1.0,7.0
CCOC(=O)c1ccc(NC(=O)COc2ccc(CNCCO)cc2OCC)cc1,-0.2,100.8,-3.8,-8.4,1.4,-0.2
Cc1cccc(NC(=O)CSc2ccc(-c3cccnc3)nn2)c1,.,.,-2.5,-4.0,.,50.0*
Cc1ccc(-c2csc3ncnc(N4CCN(C(=O)c5ccco5)CC4)c23)cc1,.,.,.,.,.,-1.3
COCCNC(=S)N/N=C(\C)c1ccc(OC)cc1,0.0,95.4,13.3,2.2,0.3,53.8*
O=c1[nH]c2cc3c(cc2cc1CN(Cc1nnnn1CC1CCCO1)C1CCCCC1)OCO3 (stereo unspecified),0.0,107.5,0.5,8.0,1.0,55.9*
CC(N1CCOC1=O)S(=O)(=O)c1ccccc1 (stereo unspecified),-0.1,102.5,10.6,-76.4*,-0.1,0.6
CC(=O)c1ccccc1NC(=O)C1CCCN(C(=O)c2ccc(Cl)cc2)C1 (stereo unspecified),.,.,.,.,.,15.0
Cc1ccnc(Cc2ccccc2)n1,.,.,14.2,-6.9,.,6.7
O=C(NCC(O)c1ccccc1)c1ccc(Cl)c(S(=O)(=O)N2CCCC2)c1 (stereo unspecified),.,.,-1.6,9.0,.,3.3
Cc1cc(=O)oc2c3c(cc(OCC(=O)N[C@@H](CC(C)C)C(=O)O)c12)OC(C)(C)CC3,.,.,-8.4,-3.0,.,0.7
Cn1/c(=N/N=C/c2ccc(N3CCOCC3)cc2)sc2ccccc21,-0.3,93.0,-15.3,18.7,1.6,18.6
Cc1ccc(C(=O)c2nc(C(=O)NCCO)nc3ccccc23)cc1,.,.,.,.,.,47.8*
SMILES,Hsp70 act,STAT3 activator,PolyA inh,HSF1 inh,PERK inhibitor,AHR act
CCn1c2ccccc2c2cc(NC(=O)c3cc(C)on3)ccc21,-0.2,99.4,16.3,-6.7,0.0,53.4*
C=C1C(=O)O[C@@]23[C@H]1CC[C@@H](C)[C@@H]2CC[C@@]1(C)O[C@@H]31,.,.,.,.,.,4.1
Cc1cccc2c(C(=O)N3CCN(c4ccccc4)CC3)cc(-c3ccncc3)nc12,.,.,4.5,-69.6*,.,16.5
CC1CCCN(C(=O)C2CCN(S(=O)(=O)c3ccc4c(c3)CC(C)N4C(=O)C3CC3)CC2)C1 (stereo unspecified),.,.,5.4,-68.5*,.,2.1
CC(C)c1ccc(/C=N\NC(=O)c2ccc(Cn3cccn3)o2)cc1,-0.2,88.0,7.4,-6.9,-1.2,22.5
CN(NC1OC(=O)c2ccccc21)c1ccc(C(F)(F)F)cc1[N+](=O)[O-] (stereo unspecified),.,.,-2.7,-59.2*,0.5,0.6
CCS(=O)(=O)c1ncc(Cl)c(C(=O)Nc2ccc(C)cc2)n1,.,.,-3.5,-97.7*,.,23.5
CCn1c2ccccc2c2cc(NC(=O)CCCN3C(=O)CCC3=O)ccc21,-0.2,103.2,7.0,-5.2,-0.1,67.3*
Cc1c(/C=N/NC(N)=O)c2ccccn2c1C(=O)c1ccncc1,.,.,-6.1,-4.3,0.4,29.8
CCOc1ccccc1OC(=O)c1ccco1,-0.4,103.8,-1.8,-1.8,1.0,-0.4

# Compound activity deposited in PubChem by several laboratories.
